pIC50: −log10 of the molar value.
What was measured:
A2780 [1] = test: Potentiation of 5 uM cisplatin-induced toxicity in 5 uM cisplatin resistant human A2780 cells at 1 uM pretreated for 48 hrs followed by 5 uM cisplatin treatment by MTT assay; type: functional
KYSE-510 [2] = test: Potentiation of 0.75 uM cisplatin-induced toxicity in 0.5 uM cisplatin resistant human KYSE-510 cells at 0.25 uM pretreated for 48 hrs followed by 0.5 uM cisplatin treatment by MTT assay; type: functional
Summary of the method: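 Cisplatin-resistant Kyse510 CisR (derived by weekly cycles of cisplatin over 24−30 weeks), grown in RPMI 1640 with 10% FCS at 37 °C, 5% CO₂. Test agent added 48 h before cisplatin, then 72 h further incubation. Viability by MTT (read at 544/690 nm) relative to untreated control wells. Combination index by Chou−Talalay method. Mean of three experiments.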

CAL-27 [3] = test: Potentiation of 2.5 uM cisplatin-induced toxicity in 1 uM cisplatin resistant human CAL27 cells at 1.5 uM pretreated for 48 hrs followed by 1 uM cisplatin treatment by MTT assay; type: functional
CAL-27 [4] = test: Potentiation of 2.5 uM cisplatin-induced toxicity in 1 uM cisplatin resistant human CAL27 cells at 0.25 uM pretreated for 48 hrs followed by 1 uM cisplatin treatment by MTT assay; type: functional
A2780 [5] = test: Potentiation of 1 uM cisplatin-induced toxicity in 5 uM cisplatin resistant human A2780 cells at 1 uM pretreated for 48 hrs followed by 5 uM cisplatin treatment by MTT assay; type: functional
MDA-MB-231 [6] = test: Potentiation of 5 uM cisplatin-induced toxicity in 1 uM cisplatin resistant human MDA-MB-231 cells at 1 uM pretreated for 48 hrs followed by 1 uM cisplatin treatment by MTT assay; type: functional
KYSE-510 [7] = test: Potentiation of 0.5 uM cisplatin-induced toxicity in 0.5 uM cisplatin resistant human KYSE-510 cells at 1.5 uM pretreated for 48 hrs followed by 0.5 uM cisplatin treatment by MTT assay; type: functional
KYSE-510 [8] = test: Potentiation of 0.5 uM cisplatin-induced toxicity in 0.5 uM cisplatin resistant human KYSE-510 cells at 0.5 uM pretreated for 48 hrs followed by 0.5 uM cisplatin treatment by MTT assay; type: functional
MDA-MB-231 [9] = test: Potentiation of cisplatin-induced toxicity in cisplatin resistant human MDA-MB-231 cells at 1 uM pretreated for 48 hrs followed by cisplatin treatment by MTT assay; type: functional
Summary of the method: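 Resistant sublines pretreated 48 h with 1 μM HDAC inhibitor, then cisplatin over a concentration range for 72 h; MTT viability read at 544/690 nm. Cisplatin IC50 from four-parameter logistic fit of pooled data (≥3 experiments, triplicate); shift factor = IC50 of cisplatin alone divided by IC50 of the combination.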

Histone deacetylase 5 = Histone deacetylase 5 (Homo sapiens, UniProt Q9UQL6); test: Inhibition of human HDAC5 by fluorescence assay
Histone deacetylase 5, sequence (Q9UQL6 whole entry): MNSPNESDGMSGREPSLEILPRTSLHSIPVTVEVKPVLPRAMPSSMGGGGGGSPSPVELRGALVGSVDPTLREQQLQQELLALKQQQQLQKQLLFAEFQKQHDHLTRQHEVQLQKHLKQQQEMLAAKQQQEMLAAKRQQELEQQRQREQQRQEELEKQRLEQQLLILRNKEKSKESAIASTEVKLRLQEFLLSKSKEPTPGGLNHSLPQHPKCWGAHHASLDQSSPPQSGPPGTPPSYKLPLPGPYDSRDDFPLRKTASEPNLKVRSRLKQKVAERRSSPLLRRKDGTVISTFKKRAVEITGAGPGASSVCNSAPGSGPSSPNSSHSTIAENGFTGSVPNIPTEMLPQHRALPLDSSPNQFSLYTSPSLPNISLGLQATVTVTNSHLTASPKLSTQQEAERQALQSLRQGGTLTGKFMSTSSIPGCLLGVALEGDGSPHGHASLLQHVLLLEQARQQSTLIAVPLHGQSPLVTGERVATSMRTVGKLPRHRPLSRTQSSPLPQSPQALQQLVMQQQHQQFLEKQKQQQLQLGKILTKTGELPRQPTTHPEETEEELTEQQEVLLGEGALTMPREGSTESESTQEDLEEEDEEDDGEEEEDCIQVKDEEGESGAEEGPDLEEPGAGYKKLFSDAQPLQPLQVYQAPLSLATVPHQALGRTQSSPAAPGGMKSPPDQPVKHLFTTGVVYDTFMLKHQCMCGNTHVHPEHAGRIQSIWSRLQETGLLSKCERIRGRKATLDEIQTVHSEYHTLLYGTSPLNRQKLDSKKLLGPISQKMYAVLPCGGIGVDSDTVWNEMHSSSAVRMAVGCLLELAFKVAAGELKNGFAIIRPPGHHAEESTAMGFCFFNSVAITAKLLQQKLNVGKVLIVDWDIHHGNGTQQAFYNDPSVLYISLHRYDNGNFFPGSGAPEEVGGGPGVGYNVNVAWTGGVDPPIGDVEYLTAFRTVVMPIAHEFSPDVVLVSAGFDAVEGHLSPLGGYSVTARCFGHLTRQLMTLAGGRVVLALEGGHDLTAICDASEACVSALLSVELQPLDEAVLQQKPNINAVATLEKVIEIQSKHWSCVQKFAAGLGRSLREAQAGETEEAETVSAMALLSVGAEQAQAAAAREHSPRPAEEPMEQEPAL

Histone deacetylase 4 = Histone deacetylase 4 (Homo sapiens, UniProt P56524); test: Inhibition of human HDAC4 by fluorescence assay
Histone deacetylase 4, sequence (P56524 whole entry): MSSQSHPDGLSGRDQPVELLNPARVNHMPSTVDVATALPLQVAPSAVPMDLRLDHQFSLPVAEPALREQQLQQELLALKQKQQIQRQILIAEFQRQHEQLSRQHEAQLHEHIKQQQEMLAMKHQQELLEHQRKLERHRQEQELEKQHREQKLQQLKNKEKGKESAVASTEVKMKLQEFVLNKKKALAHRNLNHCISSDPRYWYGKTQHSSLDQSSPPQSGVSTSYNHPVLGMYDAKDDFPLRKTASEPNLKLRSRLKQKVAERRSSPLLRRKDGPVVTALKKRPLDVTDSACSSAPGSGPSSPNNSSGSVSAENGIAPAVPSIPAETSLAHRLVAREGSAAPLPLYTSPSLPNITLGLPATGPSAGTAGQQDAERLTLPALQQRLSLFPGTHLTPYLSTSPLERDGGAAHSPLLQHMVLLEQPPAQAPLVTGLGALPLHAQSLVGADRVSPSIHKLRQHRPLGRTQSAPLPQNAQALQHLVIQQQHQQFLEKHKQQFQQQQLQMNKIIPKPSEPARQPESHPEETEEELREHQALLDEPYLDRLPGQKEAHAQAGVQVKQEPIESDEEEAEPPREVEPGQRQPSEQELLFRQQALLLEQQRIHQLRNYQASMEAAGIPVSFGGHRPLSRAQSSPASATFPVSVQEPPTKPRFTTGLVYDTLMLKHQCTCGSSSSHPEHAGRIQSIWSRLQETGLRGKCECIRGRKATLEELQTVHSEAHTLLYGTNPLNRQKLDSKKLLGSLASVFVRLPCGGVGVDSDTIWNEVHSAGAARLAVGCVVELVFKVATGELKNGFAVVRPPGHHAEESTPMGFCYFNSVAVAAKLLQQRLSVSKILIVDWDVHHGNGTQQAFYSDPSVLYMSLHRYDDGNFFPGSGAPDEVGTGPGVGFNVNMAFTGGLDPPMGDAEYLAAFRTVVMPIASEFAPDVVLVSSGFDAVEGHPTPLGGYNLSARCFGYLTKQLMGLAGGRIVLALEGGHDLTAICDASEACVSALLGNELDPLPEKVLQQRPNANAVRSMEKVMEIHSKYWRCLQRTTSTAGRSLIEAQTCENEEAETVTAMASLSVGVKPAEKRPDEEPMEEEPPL

Histone deacetylase [10] = test: Inhibition of HDAC in cisplatin resistant human KYSE-510 cells after 18 hrs by fluorescence assay; type: cell-based
Histone deacetylase [11] = test: Inhibition of HDAC in cisplatin sensitive human KYSE-510 cells after 18 hrs by fluorescence assay; type: cell-based
A2780 [12] = test: Potentiation of 20 uM cisplatin-induced toxicity in 5 uM cisplatin resistant human A2780 cells at 1 uM pretreated for 48 hrs followed by 5 uM cisplatin treatment by MTT assay; type: functional
CAL-27 [13] = test: Potentiation of 45 uM cisplatin-induced toxicity in 1 uM cisplatin resistant human CAL27 cells at 0.5 uM pretreated for 48 hrs followed by 1 uM cisplatin treatment by MTT assay; type: functional
MDA-MB-231 [14] = test: Potentiation of […] cisplatin-induced toxicity in 1 uM cisplatin resistant human MDA-MB-231 cells at 1.5 uM pretreated for 48 hrs followed by 1 uM cisplatin treatment by MTT assay; type: functional
KYSE-510 [15] = test: Potentiation of 3.16 uM cisplatin-induced toxicity in 0.5 uM cisplatin resistant human KYSE-510 cells at 1 uM pretreated for 48 hrs followed by 0.5 uM cisplatin treatment by MTT assay; type: functional
KYSE-510 [16] = test: Potentiation of 3.16 uM cisplatin-induced toxicity in 0.5 uM cisplatin resistant human KYSE-510 cells at 0.5 uM pretreated for 48 hrs followed by 0.5 uM cisplatin treatment by MTT assay; type: functional
CAL-27 [17] = test: Potentiation of 10 uM cisplatin-induced toxicity in 1 uM cisplatin resistant human CAL27 cells at 0.25 uM pretreated for 48 hrs followed by 1 uM cisplatin treatment by MTT assay; type: functional
MDA-MB-231 [18] = test: Potentiation of 40 uM cisplatin-induced toxicity in 1 uM cisplatin resistant human MDA-MB-231 cells at 1.5 uM pretreated for 48 hrs followed by 1 uM cisplatin treatment by MTT assay; type: functional
MDA-MB-231 [19] = test: Potentiation of 40 uM cisplatin-induced toxicity in 1 uM cisplatin resistant human MDA-MB-231 cells at 0.25 uM pretreated for 48 hrs followed by 1 uM cisplatin treatment by MTT assay; type: functional
A2780 [20] = test: Potentiation of 8 uM cisplatin-induced toxicity in 5 uM cisplatin resistant human A2780 cells at 1 uM pretreated for 48 hrs followed by 5 uM cisplatin treatment by MTT assay; type: functional
A2780 [21] = test: Potentiation of 8 uM cisplatin-induced toxicity in 5 uM cisplatin resistant human A2780 cells at 0.25 uM pretreated for 48 hrs followed by 5 uM cisplatin treatment by MTT assay; type: functional
KYSE-510 [22] = test: Potentiation of 1 uM cisplatin-induced toxicity in 0.5 uM cisplatin resistant human KYSE-510 cells at 1.5 uM pretreated for 48 hrs followed by 0.5 uM cisplatin treatment by MTT assay; type: functional
CAL-27 [23] = test: Potentiation of 5 uM cisplatin-induced toxicity in 1 uM cisplatin resistant human CAL27 cells at 1.5 uM pretreated for 48 hrs followed by 1 uM cisplatin treatment by MTT assay; type: functional
CAL-27 [24] = test: Potentiation of 5 uM cisplatin-induced toxicity in 1 uM cisplatin resistant human CAL27 cells at 0.5 uM pretreated for 48 hrs followed by 1 uM cisplatin treatment by MTT assay; type: functional
MDA-MB-231 [25] = test: Potentiation of 25 uM cisplatin-induced toxicity in 1 uM cisplatin resistant human MDA-MB-231 cells at 1 uM pretreated for 48 hrs followed by 1 uM cisplatin treatment by MTT assay; type: functional
[26] = test system: A2780 CisR (Homo sapiens); test: cells; settings: 72 h

- pIC50 (Histone deacetylase 5): 8.37
- pIC50 (Histone deacetylase 4): 7.92
- IC50 (Histone deacetylase [10]): 350 nM
- IC50 (Histone deacetylase [11]): 1000 nM
- pIC50 [26]: 6.49
SMILES: Cc1cc(C)cc(C(=O)NOCCCCCC(=O)NO)c1
- Activity (A2780 [1]): Dose-dependent effect
- fractional inhibitory concentration index (FICI) (A2780 [1]): 0.64
- Activity (KYSE-510 [2]): Dose-dependent effect
- fractional inhibitory concentration index (FICI) (KYSE-510 [2]): 0.1
- Activity (CAL-27 [3]): Dose-dependent effect
- fractional inhibitory concentration index (FICI) (CAL-27 [3]): 0.34
- Activity (CAL-27 [4]): Dose-dependent effect
- Activity (A2780 [5]): Dose-dependent effect
- fractional inhibitory concentration index (FICI) (A2780 [5]): 0.82
- Activity (MDA-MB-231 [6]): Dose-dependent effect
- Activity (KYSE-510 [7]): Dose-dependent effect
- fractional inhibitory concentration index (FICI) (KYSE-510 [7]): 0.06
- Activity (KYSE-510 [8]): Dose-dependent effect
- fractional inhibitory concentration index (FICI) (KYSE-510 [8]): 0.13
- Activity (MDA-MB-231 [9]): Dose-dependent effect
- fold change (FC) (MDA-MB-231 [9]): 3.53
- Activity (A2780 [12]): Dose-dependent effect
- fractional inhibitory concentration index (FICI) (A2780 [12]): 0.49
- Activity (CAL-27 [13]): Dose-dependent effect
- fractional inhibitory concentration index (FICI) (CAL-27 [13]): 0.31
- Activity (MDA-MB-231 [14]): Dose-dependent effect
- fractional inhibitory concentration index (FICI) (MDA-MB-231 [14]): 0.8
- Activity (KYSE-510 [15]): Dose-dependent effect
- fractional inhibitory concentration index (FICI) (KYSE-510 [15]): 0.09
- Activity (KYSE-510 [16]): Dose-dependent effect
- fractional inhibitory concentration index (FICI) (KYSE-510 [16]): 0.09
- Activity (CAL-27 [17]): Dose-dependent effect
- fractional inhibitory concentration index (FICI) (CAL-27 [17]): 0.85
- Activity (MDA-MB-231 [18]): Dose-dependent effect
- fractional inhibitory concentration index (FICI) (MDA-MB-231 [18]): 0.84
- Activity (MDA-MB-231 [19]): Dose-dependent effect
- Activity (A2780 [20]): Dose-dependent effect
- fractional inhibitory concentration index (FICI) (A2780 [20]): 0.59
- Activity (A2780 [21]): Dose-dependent effect
- fractional inhibitory concentration index (FICI) (A2780 [21]): 0.78
- Activity (KYSE-510 [22]): Dose-dependent effect
- fractional inhibitory concentration index (FICI) (KYSE-510 [22]): 0.05
- Activity (CAL-27 [23]): Dose-dependent effect
- fractional inhibitory concentration index (FICI) (CAL-27 [23]): 0.22
- Activity (CAL-27 [24]): Dose-dependent effect
- fractional inhibitory concentration index (FICI) (CAL-27 [24]): 0.45
- Activity (MDA-MB-231 [25]): Dose-dependent effect
- fractional inhibitory concentration index (FICI) (MDA-MB-231 [25]): 0.72
